Results as given in ChEMBL document CHEMBL3632527 (J Med Chem, 2015).
Calls of active or inactive are those of the source. The calls are words filed in the database; no cut-off is given here.

How the values were obtained:
Translocator protein [1] = target: T1, Translocator protein (Homo sapiens, UniProt P30536); assay: Displacement of [3H]PK11195 from TSPO in human HEK293T cell membranes incubated for 90 mins by competition radioligand binding assay; design: species or system HEK-293T
Translocator protein [2] = target: T1, Translocator protein; assay: Displacement of [3H]PK11195 from TSPO in human T98G cell membranes incubated for 90 mins by competition radioligand binding assay
T98G [3] = assay: Antiproliferative activity against human T98G cells at 1 to 100 uM incubated for 48 hrs by BrdU enzyme-linked immunosorbent assay; type: functional, cell-based
How it was run: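 Basal proliferation of T98G human glioma cells, which carry the Ala147 TSPO genotype without the rs6971 polymorphism, was measured with compounds alone at 1–100 μM.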

T98G [4] = assay: Potentiation of antiproliferative activity of PK11195 at 100 uM against human T98G cells incubated for 48 hrs by BrdU enzyme-linked immunosorbent assay; type: functional, cell-based
T98G [5] = assay: Cytotoxicity against human T98G cells assessed as cell viability in the presence of PK11195 after 48 hrs by cell titer blue staining based fluorescence method
T98G [6] = assay: Cytotoxicity against human T98G cells assessed as cell viability after 48 hrs by cell titer blue staining based fluorescence method
T98G [7] = assay: Potentiation of antiproliferative activity of PK11195 at 62.5 uM against human T98G cells incubated for 48 hrs by BrdU enzyme-linked immunosorbent assay; type: functional, cell-based
T98G [8] = assay: Potentiation of antiproliferative activity of PK11195 against human T98G cells incubated for 48 hrs by BrdU enzyme-linked immunosorbent assay; type: functional, cell-based
T98G [9] = assay: Potentiation of antiproliferative activity of PK11195 at 10 uM against human T98G cells incubated for 48 hrs by BrdU enzyme-linked immunosorbent assay; type: functional, cell-based

T1 sequence (P30536 whole entry): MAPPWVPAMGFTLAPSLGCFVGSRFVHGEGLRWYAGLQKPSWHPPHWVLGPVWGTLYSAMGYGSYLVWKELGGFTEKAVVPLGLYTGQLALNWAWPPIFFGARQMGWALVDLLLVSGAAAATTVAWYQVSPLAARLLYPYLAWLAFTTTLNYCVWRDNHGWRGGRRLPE

| Ki (Translocator protein [1]) [nM] | Ki (Translocator protein [2]) [nM] | SMILES | Activity (T98G [3]) | Activity (T98G [4]) | Activity (T98G [5]) | Activity (T98G [6]) | Activity (T98G [7]) | EC50 (T98G [8]) [nM] | Activity (T98G [9]) |
| --- | --- | --- | --- | --- | --- | --- | --- | --- | --- |
| 29.1 | 144 | CCN(CC)C(=O)Cn1c(-c2ccc(OC)cc2)nc2c(C)cc(C)nc21 | inactive | inactive | Non-toxic | Non-toxic | – | – | – |
| 224 | 398 | CCN(CC)C(=O)Cn1c(-c2ccc(OC)cc2)nc2c(C)cc(C)cc21 | inactive | – | Non-toxic | Non-toxic | Active | – | – |
| 28.1 | 806 | CCN(CC)C(=O)Cn1c(-c2ccc(OC)cc2)cc2c(C)cc(C)cc21 | inactive | – | Non-toxic | Non-toxic | – | 14700 | Active |
| – | – | CCN(CC)C(=O)Cc1c(-c2ccc(OC)cc2)nn2c(C)cc(C)nc12 | inactive | inactive | Non-toxic | Non-toxic | – | – | – |
| > 10000 | > 10000 | CCN(CC)C(=O)Cn1c(-c2ccc(OC)cc2)nc2c(C)nc(C)nc21 | inactive | inactive | Non-toxic | Non-toxic | – | – | – |
